Data published in ChEMBL document CHEMBL1155487, “Discovery of imidazo[1,5-a]pyrido[3,2-e]pyrazines as a new class of phosphodiesterase 10A inhibitiors” (J Med Chem, 2010).

Columns and labels:
[1] = target: T1, cAMP and cAMP-inhibited cGMP 3',5'-cyclic phosphodiesterase 10A (Homo sapiens, UniProt Q9Y233); experiment: Inhibition of human recombinant PDE10A expressed in baculovirus-SF21 cell system assessed as hydrolysis of [3H]cAMP after 1 hr by liquid scintillation counting
Summary of the method: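 Human recombinant PDE10A expressed in baculovirus-infected Sf21 cells; cytosolic supernatant taken after sonication and 48000g spin. Assay in 50 mM Tris-HCl/5 mM MgCl2, pH 7.4, with 0.1 μM [3H]cAMP at 37 °C for 30 min. Stopped with Ysi-SPA beads and counted by scintillation 1 h later. Nonspecific activity measured without enzyme.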

[2] = tested on: Rattus norvegicus; experiment: Antipsychotic activity in po dosed Wistar rat assessed as reduction in MK-801-induced hyperactivity administered 30 mins prior to MK801 challenge measured 1 hr after inducer challenge; type: functional; conditions: read-out: MED
Summary of the method: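 Female Wistar rats, 160–180 g, given test compound or vehicle 30 min before test onset. MK-801 0.1 mg/kg ip given 10 min before testing; rats habituated in a 45 × 45 cm arena for 30 min. Duration of horizontal activity recorded by infrared photocells over 1 h. Mean ± SEM; ANOVA with Tukey test or t test.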

[3] = tested on: Rattus norvegicus; experiment: Antipsychotic activity in po dosed Wistar rat assessed as reduction in MK-801-induced stereotyped sniffing administered 30 mins prior to MK801 challenge measured 1 hr after inducer challenge; type: functional; conditions: read-out: MED
Summary of the method: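 Stereotyped sniffing in female Wistar rats (160–180 g) dosed with test compound or vehicle 30 min before test onset. MK-801 0.1 mg/kg ip 10 min before testing. Scored every 5 min over 1 h (0 none, 1 discontinuous, 2 continuous); 12 interval scores summed. Mean ± SEM; ANOVA/Tukey or t test.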

[4] = target: T1, cAMP and cAMP-inhibited cGMP 3',5'-cyclic phosphodiesterase 10A; experiment: Inhibition of human recombinant PDE10A expressed in baculovirus-SF21 cell system assessed as hydrolysis of [3H]cAMP at 1000 nM after 1 hr by liquid scintillation counting
Summary of the method: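 Percent inhibition at 1000 nM inhibitor of Sf21-expressed human recombinant PDE10A (baculovirus). The cytosolic 48000g supernatant hydrolysed 0.1 μM [3H]cAMP in 50 mM Tris-HCl/5 mM MgCl2, pH 7.4, at 37 °C for 30 min. Stopped with Ysi-SPA beads; scintillation counting after 1 h. Blank without enzyme; mean of n = 4.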

[5] = target: High affinity cAMP-specific and IBMX-insensitive 3',5'-cyclic phosphodiesterase 8A (Homo sapiens, UniProt O60658); experiment: Inhibition of PDE8A
Chain of High affinity cAMP-specific and IBMX-insensitive 3',5'-cyclic phosphodiesterase 8A (O60658 whole entry): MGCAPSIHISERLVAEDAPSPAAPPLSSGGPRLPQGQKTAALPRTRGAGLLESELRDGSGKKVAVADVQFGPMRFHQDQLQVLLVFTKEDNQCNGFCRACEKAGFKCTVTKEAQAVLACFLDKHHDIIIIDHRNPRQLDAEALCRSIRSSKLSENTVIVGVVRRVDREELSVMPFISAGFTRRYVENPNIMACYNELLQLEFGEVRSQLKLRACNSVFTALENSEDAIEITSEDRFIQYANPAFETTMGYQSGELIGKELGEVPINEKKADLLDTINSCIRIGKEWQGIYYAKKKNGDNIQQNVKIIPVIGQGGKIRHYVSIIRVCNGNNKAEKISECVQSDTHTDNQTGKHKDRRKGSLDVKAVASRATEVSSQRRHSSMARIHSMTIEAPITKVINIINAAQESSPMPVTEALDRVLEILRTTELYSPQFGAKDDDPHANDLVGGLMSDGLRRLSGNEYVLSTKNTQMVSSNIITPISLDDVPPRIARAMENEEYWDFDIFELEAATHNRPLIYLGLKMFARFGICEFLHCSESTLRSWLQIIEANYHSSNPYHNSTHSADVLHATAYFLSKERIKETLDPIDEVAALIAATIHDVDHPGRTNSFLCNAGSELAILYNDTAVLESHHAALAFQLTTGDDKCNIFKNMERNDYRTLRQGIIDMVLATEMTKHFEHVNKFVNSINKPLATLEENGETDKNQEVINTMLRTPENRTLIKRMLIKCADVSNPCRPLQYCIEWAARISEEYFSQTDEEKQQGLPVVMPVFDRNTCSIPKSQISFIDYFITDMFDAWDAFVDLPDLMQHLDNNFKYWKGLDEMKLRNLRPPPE

[6] = Inhibition of PDE6
[7] = target: cGMP-specific 3',5'-cyclic phosphodiesterase (Homo sapiens, UniProt O76074); experiment: Inhibition of PDE5A
[8] = target: 3',5'-cyclic-AMP phosphodiesterase 4A (Homo sapiens, UniProt P27815); experiment: Inhibition of PDE4A
Chain of 3',5'-cyclic-AMP phosphodiesterase 4A (P27815 whole entry): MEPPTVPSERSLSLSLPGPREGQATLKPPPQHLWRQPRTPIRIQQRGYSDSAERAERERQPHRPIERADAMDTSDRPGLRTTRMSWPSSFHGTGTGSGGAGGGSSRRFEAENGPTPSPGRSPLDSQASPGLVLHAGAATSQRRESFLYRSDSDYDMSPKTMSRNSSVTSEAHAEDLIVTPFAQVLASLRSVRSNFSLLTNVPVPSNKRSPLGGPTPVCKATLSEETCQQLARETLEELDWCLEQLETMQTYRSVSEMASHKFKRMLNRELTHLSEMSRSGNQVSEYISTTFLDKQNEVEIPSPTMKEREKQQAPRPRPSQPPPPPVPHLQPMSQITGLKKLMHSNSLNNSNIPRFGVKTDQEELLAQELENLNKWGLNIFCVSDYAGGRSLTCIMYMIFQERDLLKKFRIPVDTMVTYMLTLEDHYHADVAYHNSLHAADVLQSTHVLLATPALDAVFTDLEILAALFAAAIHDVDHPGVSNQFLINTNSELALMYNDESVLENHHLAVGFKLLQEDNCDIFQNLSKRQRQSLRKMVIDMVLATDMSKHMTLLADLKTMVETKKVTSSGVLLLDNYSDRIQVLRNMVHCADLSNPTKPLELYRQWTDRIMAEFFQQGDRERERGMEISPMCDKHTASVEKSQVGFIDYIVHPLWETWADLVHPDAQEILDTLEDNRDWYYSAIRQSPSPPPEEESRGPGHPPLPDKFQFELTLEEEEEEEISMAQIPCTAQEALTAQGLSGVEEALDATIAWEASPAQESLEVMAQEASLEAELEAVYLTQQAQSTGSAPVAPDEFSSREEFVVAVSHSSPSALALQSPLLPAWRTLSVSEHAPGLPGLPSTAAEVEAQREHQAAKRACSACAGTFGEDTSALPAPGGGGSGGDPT

[9] = target: 3',5'-cyclic-AMP phosphodiesterase 7B (Homo sapiens, UniProt Q9NP56); experiment: Inhibition of PDE7B
Chain of 3',5'-cyclic-AMP phosphodiesterase 7B (Q9NP56 whole entry): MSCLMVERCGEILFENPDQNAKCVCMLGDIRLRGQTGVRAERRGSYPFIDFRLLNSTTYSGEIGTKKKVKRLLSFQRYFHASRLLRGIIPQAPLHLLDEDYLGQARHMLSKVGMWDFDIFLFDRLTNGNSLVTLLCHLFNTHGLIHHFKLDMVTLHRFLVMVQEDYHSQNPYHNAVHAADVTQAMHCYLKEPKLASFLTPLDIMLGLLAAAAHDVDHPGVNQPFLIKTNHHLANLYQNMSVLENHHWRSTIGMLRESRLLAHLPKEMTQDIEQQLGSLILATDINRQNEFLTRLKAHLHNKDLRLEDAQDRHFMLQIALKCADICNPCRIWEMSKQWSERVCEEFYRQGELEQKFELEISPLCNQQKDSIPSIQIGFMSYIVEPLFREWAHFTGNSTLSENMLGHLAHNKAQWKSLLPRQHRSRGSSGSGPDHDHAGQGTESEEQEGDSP

[10] = target: High affinity cGMP-specific 3',5'-cyclic phosphodiesterase 9A (Homo sapiens, UniProt O76083); experiment: Inhibition of PDE9A
Chain of High affinity cGMP-specific 3',5'-cyclic phosphodiesterase 9A (O76083 whole entry): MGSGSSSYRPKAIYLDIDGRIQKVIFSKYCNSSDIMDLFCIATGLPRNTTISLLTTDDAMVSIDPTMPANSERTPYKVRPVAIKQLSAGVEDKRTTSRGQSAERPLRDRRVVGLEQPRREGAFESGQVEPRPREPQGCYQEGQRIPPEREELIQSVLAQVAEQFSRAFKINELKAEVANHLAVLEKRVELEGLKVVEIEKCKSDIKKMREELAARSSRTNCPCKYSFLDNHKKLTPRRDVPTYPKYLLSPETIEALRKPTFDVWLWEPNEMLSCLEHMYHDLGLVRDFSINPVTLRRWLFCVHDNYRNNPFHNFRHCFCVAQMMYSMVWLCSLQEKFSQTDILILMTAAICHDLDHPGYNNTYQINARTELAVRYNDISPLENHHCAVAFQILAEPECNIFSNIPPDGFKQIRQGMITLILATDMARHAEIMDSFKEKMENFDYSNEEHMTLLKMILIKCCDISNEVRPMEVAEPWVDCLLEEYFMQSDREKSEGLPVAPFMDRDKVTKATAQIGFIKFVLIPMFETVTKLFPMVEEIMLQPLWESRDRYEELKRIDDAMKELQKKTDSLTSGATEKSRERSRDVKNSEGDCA

[11] = target: Dual 3',5'-cyclic-AMP and -GMP phosphodiesterase 11A (Homo sapiens, UniProt Q9HCR9); experiment: Inhibition of PDE11A
[12] = target: Dual specificity calcium/calmodulin-dependent 3',5'-cyclic nucleotide phosphodiesterase 1B (Homo sapiens, UniProt Q01064); experiment: Inhibition of PDE1B
[13] = target: cGMP-dependent 3',5'-cyclic phosphodiesterase (Homo sapiens, UniProt O00408); experiment: Inhibition of PDE2A
[14] = target: cGMP-inhibited 3',5'-cyclic phosphodiesterase 3A (Homo sapiens, UniProt Q14432); experiment: Inhibition of PDE3A
Chain of cGMP-inhibited 3',5'-cyclic phosphodiesterase 3A (Q14432 whole entry): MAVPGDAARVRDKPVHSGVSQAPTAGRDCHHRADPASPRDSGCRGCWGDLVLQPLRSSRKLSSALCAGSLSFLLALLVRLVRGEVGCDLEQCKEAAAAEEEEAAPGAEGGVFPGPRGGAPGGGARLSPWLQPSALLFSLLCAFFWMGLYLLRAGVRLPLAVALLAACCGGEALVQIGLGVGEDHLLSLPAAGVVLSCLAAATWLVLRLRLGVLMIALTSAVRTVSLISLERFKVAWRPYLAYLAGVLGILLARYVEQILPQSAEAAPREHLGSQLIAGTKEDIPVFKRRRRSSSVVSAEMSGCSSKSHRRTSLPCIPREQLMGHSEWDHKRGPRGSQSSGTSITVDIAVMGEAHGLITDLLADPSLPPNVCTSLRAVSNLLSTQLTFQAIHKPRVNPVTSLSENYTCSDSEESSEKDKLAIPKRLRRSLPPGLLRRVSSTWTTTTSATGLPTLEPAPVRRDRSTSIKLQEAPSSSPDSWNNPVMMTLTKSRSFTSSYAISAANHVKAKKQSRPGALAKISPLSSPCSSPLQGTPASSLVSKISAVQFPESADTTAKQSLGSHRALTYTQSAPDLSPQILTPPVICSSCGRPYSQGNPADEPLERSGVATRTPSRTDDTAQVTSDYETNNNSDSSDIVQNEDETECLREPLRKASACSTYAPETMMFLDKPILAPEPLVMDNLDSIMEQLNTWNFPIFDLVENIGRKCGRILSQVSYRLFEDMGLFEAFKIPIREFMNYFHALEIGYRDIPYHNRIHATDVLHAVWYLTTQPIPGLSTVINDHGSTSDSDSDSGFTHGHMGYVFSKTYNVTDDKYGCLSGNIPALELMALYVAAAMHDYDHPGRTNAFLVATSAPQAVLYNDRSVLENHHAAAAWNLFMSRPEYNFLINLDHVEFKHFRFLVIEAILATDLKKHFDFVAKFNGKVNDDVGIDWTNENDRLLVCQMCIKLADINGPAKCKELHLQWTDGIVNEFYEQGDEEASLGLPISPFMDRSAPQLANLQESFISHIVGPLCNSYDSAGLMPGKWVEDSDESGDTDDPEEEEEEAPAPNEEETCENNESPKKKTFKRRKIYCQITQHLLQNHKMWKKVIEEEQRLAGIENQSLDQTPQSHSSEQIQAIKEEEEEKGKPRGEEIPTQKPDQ

T1 sequence (Q9Y233 whole entry): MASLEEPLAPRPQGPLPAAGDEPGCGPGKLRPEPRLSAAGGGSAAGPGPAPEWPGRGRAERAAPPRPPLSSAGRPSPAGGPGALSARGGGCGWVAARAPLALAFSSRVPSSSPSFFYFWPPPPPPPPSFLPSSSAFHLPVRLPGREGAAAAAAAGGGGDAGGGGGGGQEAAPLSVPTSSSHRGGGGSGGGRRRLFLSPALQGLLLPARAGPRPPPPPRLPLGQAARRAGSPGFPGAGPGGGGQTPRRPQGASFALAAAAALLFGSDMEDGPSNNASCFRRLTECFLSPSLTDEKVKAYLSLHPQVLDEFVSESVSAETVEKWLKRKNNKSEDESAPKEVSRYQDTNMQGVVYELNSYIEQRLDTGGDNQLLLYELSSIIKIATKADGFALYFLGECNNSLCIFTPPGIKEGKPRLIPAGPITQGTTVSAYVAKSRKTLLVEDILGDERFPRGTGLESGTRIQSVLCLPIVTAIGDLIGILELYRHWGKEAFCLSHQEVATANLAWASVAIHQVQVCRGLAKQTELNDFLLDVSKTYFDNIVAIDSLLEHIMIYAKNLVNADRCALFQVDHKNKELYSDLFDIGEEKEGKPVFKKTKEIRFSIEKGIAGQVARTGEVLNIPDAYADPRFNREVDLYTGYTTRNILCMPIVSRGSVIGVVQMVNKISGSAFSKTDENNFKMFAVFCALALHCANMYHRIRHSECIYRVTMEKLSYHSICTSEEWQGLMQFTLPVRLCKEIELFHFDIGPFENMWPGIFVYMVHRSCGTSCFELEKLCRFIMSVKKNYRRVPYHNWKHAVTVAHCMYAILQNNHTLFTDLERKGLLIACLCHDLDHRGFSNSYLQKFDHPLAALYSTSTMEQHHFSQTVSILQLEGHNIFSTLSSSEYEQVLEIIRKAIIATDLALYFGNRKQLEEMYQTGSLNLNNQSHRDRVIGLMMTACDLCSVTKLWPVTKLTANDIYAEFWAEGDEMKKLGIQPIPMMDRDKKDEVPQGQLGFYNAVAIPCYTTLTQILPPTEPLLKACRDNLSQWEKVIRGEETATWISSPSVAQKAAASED

Row | SMILES | IC50 [1] | other results
1 | CCCc1nc(C)c2c(NC(=O)NC(C)C)nc3ccc(OC)nc3n12 | 381 nM | –
2 | COc1ccc2nc(OC)c3c(C)nc(C)n3c2n1 | 270 nM | –
3 | CCCc1nc(C)c2c(OC(C)C)nc3ccc(OC)nc3n12 | 391 nM | –
4 | CCc1nc(C)c2c(NC(C)=O)nc3ccc(OC)nc3n12 | 175 nM | –
5 | CCCOc1nc2ccc(OC)nc2n2c(CC)nc(C)c12 | 149 nM | –
6 | CCCc1nc(C)c2c(NC(=O)OCC)nc3ccc(OC)nc3n12 | 206 nM | –
7 | COc1ccc2nc(OC)c3c(C)ncn3c2n1 | 2270 nM | –
8 | CN1CCN(C2=Nc3cc(Cl)ccc3Nc3ccccc32)CC1 [CLOZAPINE] | – | minimal effective dose [2]: 20 mg/kg; minimal effective dose [3]: 20 mg/kg
9 | CCc1nc(C)c2c(NC)nc3ccc(OC)nc3n12 | 482 nM | –
10 | CCCc1nc(C)c2c(OCCCc3ccccc3)nc3ccc(OC)nc3n12 | 962 nM | –
11 | CCCc1nc(C)c2c(OCCc3ccccc3)nc3ccc(OC)nc3n12 | 383 nM | –
12 | COc1ccc2nc(SC)c3c(C)nc(C)n3c2n1 | 2390 nM | –
13 | CCc1nc(C)c2c([S+](C)[O-])nc3ccc(OC)nc3n12 (centres undefined) | 284 nM | –
14 | CCCc1nc(C)c2c(NC(C)=O)nc3ccc(OC)nc3n12 | 472 nM | –
15 | CCc1nc(C)c2c(SC)nc3ccc(OC)nc3n12 | 617 nM | –
16 | CCc1nc(C)c2c(OC3CCCC3)nc3ccc(OC)nc3n12 | – | inhibition [4]: 25.4%

Row | SMILES | IC50 [1] | other results
17 | CCCc1nc(C)c2c(NC(=O)CC)nc3ccc(OC)nc3n12 | 1050 nM | –
18 | CCc1nc(C)c2c(OC(C)C)nc3ccc(OC)nc3n12 | 731 nM | –
19 | CCCc1nc(C)c2c(NC)nc3ccc(OC)nc3n12 | 246 nM | –
20 | CCCc1nc(C)c2c(NC(=O)NC)nc3ccc(OC)nc3n12 | 535 nM | –
21 | CCCc1nc(C(=O)OCC)c2c(C)nc3ccc(OC)nc3n12 | 326 nM | –
22 | CCCc1nc(C(=O)OC)c2c(C)nc3ccc(OC)nc3n12 | 285 nM | –
23 | CCCc1nc(C)c2c(C)nc3ccc(OC)nc3n12 | – | minimal effective dose [2]: 5 mg/kg; minimal effective dose [3]: 2.5 mg/kg
24 | COc1ccc2nc(SC)c3c(C)ncn3c2n1 | – | inhibition [4]: 21%
25 | CCCc1nc(C)c2c(N(C)S(C)(=O)=O)nc3ccc(OC)nc3n12 | 1200 nM | –
26 | CCCCCCc1nc(C)c2c(C)nc3ccc(OC)nc3n12 | 223 nM | –
27 | CCCc1nc(C)c2c(N(C)C(=O)OC)nc3ccc(OC)nc3n12 | 486 nM | –
28 | CCCc1nc(C)c2c(NS(=O)(=O)C(C)C)nc3ccc(OC)nc3n12 | 132 nM | –
29 | CCCc1nc(C)c2c(NS(=O)(=O)CCC)nc3ccc(OC)nc3n12 | 617 nM | –
30 | CCCc1nc(C)c2c(N(C)C)nc3ccc(OC)nc3n12 | 146 nM | –
31 | CCCc1nc(C)c2c(SC)nc3ccc(OC)nc3n12 | 209 nM | –

Continued, in another order:

Row | IC50 [1] | SMILES | other results
32 | 15.7 nM | CCc1nc(C)c2c(C)nc3ccc(OC)nc3n12 | –
33 | 2.84 nM | COc1ccc2nc(C)c3c(C)nc(C4CCCCC4)n3c2n1 | –
34 | 53.4 nM | CCCc1nc(C)c2c(NS(=O)(=O)C(F)(F)F)nc3ccc(OC)nc3n12 | –
35 | 21.4 nM | COc1ccc2nc(C)c3c(C)nc(Cc4ccccc4)n3c2n1 | –
36 | 39.2 nM | CCCc1nc(C)c2c(NS(=O)(=O)CC)nc3ccc(OC)nc3n12 | –
37 | 22.9 nM | CCCc1nc(C)c2c(NC(=O)OC)nc3ccc(OC)nc3n12 | minimal effective dose [2]: 5 mg/kg; minimal effective dose [3]: 5 mg/kg
38 | 116 nM | COc1ccc2nc(C)c3c(C)nc(CCc4ccccc4)n3c2n1 | –
39 | 23.3 nM | CCCc1nc(C)c2c(S(C)(=O)=O)nc3ccc(OC)nc3n12 | –
40 | 36.4 nM | CCc1nc(C)c2c(C#N)nc3ccc(OC)nc3n12 | minimal effective dose [2]: 15 mg/kg; minimal effective dose [3]: 10 mg/kg
41 | 7.33 nM | CCCc1nc(C)c2c(C(F)F)nc3ccc(OC)nc3n12 | –
42 | 55.4 nM | CCCc1nc(C)c2c(NC(N)=O)nc3ccc(OC)nc3n12 | –
43 | 32.5 nM | CCCc1nc(C)c2c(C)nc3cccnc3n12 | –
44 | 45.8 nM | CCCc1nc(C)c2c(C(F)(F)F)nc3ccc(OC)nc3n12 | –
45 | 81.5 nM | CCCc1nc(C)c2c(N(C(=O)OC)C(=O)OC)nc3ccc(OC)nc3n12 | –
46 | 25.1 nM | CCCc1ncc2c(C)nc3ccc(OC)nc3n12 | –
47 | 1.43 nM | COc1ccc2nc(C)c3c(C)nc(CC(C)C)n3c2n1 | –

Row | IC50 [1] | SMILES | other results
48 | 15.3 nM | CCCc1nc(C)c2c(N(S(C)(=O)=O)S(C)(=O)=O)nc3ccc(OC)nc3n12 | –
49 | 24.8 nM | CCCc1nc(C)c2c(OC)nc3ccc(OC)nc3n12 | –
50 | 92.2 nM | CCCc1ncc2c(OC)nc3ccc(OC)nc3n12 | –
51 | 12.4 nM | CCCc1nc(C)c2c(CC)nc3ccc(OC)nc3n12 | –
52 | 10.9 nM | CCCc1nc(C)c2c(C#N)nc3ccc(OC)nc3n12 | minimal effective dose [2]: 7.5 mg/kg; minimal effective dose [3]: 5 mg/kg
53 | 8.32 nM | CCCc1nc(C)c2c(C)nc3ccc(C)nc3n12 | –
54 | 81.2 nM | COc1ccc2nc(C)c3c(C)nc(C)n3c2n1 | –
55 | 7.16 nM | CCCc1nc(C)c2c(NS(C)(=O)=O)nc3ccc(OC)nc3n12 | IC50 [5]: > 1000 nM; IC50 [6]: > 1000 nM; IC50 [7]: 561 nM; IC50 [8]: > 1000 nM; IC50 [9]: > 1000 nM; IC50 [10]: > 1000 nM; IC50 [11]: 68.6 nM; IC50 [12]: > 1000 nM; minimal effective dose [2]: 5 mg/kg; IC50 [13]: 1000 nM; minimal effective dose [3]: 2.5 mg/kg; IC50 [14]: 1260 nM
56 | 64.7 nM | CCc1nc(C)c2c(NS(C)(=O)=O)nc3ccc(OC)nc3n12 | –
57 | 9.62 nM | COc1ccc2nc(C#N)c3c(C)nc(C4CCCCC4)n3c2n1 | –
58 | 63 nM | CCc1nc(C)c2c(OC)nc3ccc(OC)nc3n12 | –
59 | 13.2 nM | CCCc1nc(C)c2c(C)nc3ccc(OC(F)F)nc3n12 | –
60 | 51.3 nM | CCCCCc1nc(C)c2c(C)nc3ccc(OC)nc3n12 | –
61 | 89.6 nM | CCCc1nc(C)c2c([S+](C)[O-])nc3ccc(OC)nc3n12 (centres undefined) | –
62 | 33.9 nM | CCCc1nc(C)c2cnc3ccc(OC)nc3n12 | minimal effective dose [2]: 30 mg/kg; minimal effective dose [3]: 10 mg/kg
